Screens from PubChem BioAssay.
This is a sample that favours compounds with a hit; in the whole collection about 2.2% have one here.
SDO1 yeast rescue = growth rescue of sdo1-depleted yeast, primary screen, S. cerevisiae, bone marrow failure model | S. cerevisiae sdo1-depleted JHY4D growth rescue, OD600 30 h; stronger effect = higher value; pdr5 snq2 efflux-pump mutant strain | AID 817, 2007 | z-score at 10 µM | actives 0.21% (n = 140,000);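 active = z-score above 3 at both the 24 hr and the 30 hr optical density reads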;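 also: z-score against mean and SD of all compound wells on the same plate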
Dynein transport = inhibitors of GR-EGFP nuclear translocation, primary screen, dynein cargo transport inhibitor project, imaging, high-content, 3617.4 mouse cells | test concentration mostly 20 µM; stimulated with dexamethasone, 1 µM; stronger effect = lower value | z-score, hits read low | actives 0.47% (n = 220,000) | AID 1381, 2008;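 active = plate z-score of nuclear minus cytoplasmic receptor signal below a set negative limit, without overly bright fluorescence or cell loss, cut at about -3.5 in these data, passing the limit was not always enough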;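 also: z-score of nuclear minus cytoplasmic ring GR-EGFP intensity difference per well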
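Buffer or medium: tet-free medium with charcoal-stripped serum / Also added: dexamethasone agonist, 1.0 µM final, for 30 min / Timing: induction 48 h, compound 1 h, agonist 30 min / Measured by: high-content fluorescence imaging after fixation / Read-out: nuclear-to-cytoplasmic GR-EGFP distribution per well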
Autophagy HCS = autophagy modulators in MEF cells, primary screen, imaging, high-content, MEF GFP-LC3 | MEF GFP-LC3 puncta imaging; test concentration mostly 10 µM | calls only at 10 µM (by protocol) | actives 0.98% (n = 190,000) | AID 463193, 2010;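 active = percentage of spot-positive cells more than 3 SD above its plate mean, without a fluorescence outlier flag or 80% toxicity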;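 also: spot-positive cell cutoff set from DMSO-treated cells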
bCat KO growth = primary screen for growth suppressors in beta-catenin knockout HCT116 cells (colon tumor, human); HCT116 beta-catenin knockout viability, CellTiter-Glo, 60 h; stronger effect = lower value; viability, % at 10 µM; actives 1.5% (n = 140,000);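 active = viability at or under a set limit, the compound median less 4 SD, cut at about 6% in these data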;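 also: 0% = Hyamine 1622 control at 20 µM and 100% = untreated cell control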
PTEN del growth = growth suppression of PTEN-null HCT116, primary screen, cell-based, CellTiter-Glo | viability, % at 10 µM | AID 827, 2007 | HCT116 PTEN-null viability, 60 h; stronger effect = lower value | actives 1.2% (n = 140,000);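 active = viability at or below a set limit, 4 SD under the median of all tested compounds, cut at about 3.7% in these data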;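 also: PTEN knockout HCT116 line with beta catenin targeted HCT116 as companion control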
The depositor's hits bear a star; i = inactive; nt = not tested or not shown; + = active, no number.

SMILES | SDO1 yeast rescue | Dynein transport | Autophagy HCS | bCat KO growth | PTEN del growth
O=C(Nc1ccc(Cl)c(Cl)c1)Nc1nnc(CSc2ccccc2)s1 | 0.94 | -0.353 | i | 2.2* | 2.6*
CCOC(=O)c1c(NC(=O)CN2C(=O)NC(C)(c3ccccc3)C2=O)sc(C)c1C (centres undefined) | -0.57 | 0.0204 | + | 24.1 | 18.9
Cc1c(C(=O)N2CCC(C)CC2)oc2ccc(S(=O)(=O)N3CCC4(CC3)OCCO4)cc12 | -0.34 | -0.636 | i | 86.6 | 88.0
COc1cccc(C(=O)/C=C/c2ccc(OCC#N)c(OC)c2)c1 | -0.99 | -3.04 | i | 3.6* | 2.5*
CCOc1ccc(NC(=O)CSc2nnc(COc3c(C)cccc3C)o2)cc1 | -0.13 | -0.619 | nt | 96.2 | 112.2
CCc1ccc(NC(=O)CS(=O)CC(=O)NC(C)CCc2ccco2)cc1 (centres undefined) | 1.02 | 0.776 | + | 91.1 | 94.2
O=C(CNC(=O)c1ccc(-c2ccccc2)cc1)OCc1ccc(Br)cc1 | 0.72 | 0.174 | i | 92.6 | 99.7
CCn1c(/C=C/Nc2ccccc2)[n+](CC)c2cc(Cl)c(Cl)cc21 | 0.62 | 2.07 | i | 1.5* | 1.3*
Cc1cc(N2CCN(S(=O)(=O)c3ccc4ccccc4c3)CC2)n2ncnc2n1 | nt | -0.0414 | + | nt | nt
Cc1c2c(n3c(nc4ccccc43)c1C#N)N(c1ccccc1)CC2 | 0.3 | 0.387 | + | 95.6 | 91.9
Nc1c(C(=O)OCC(=O)NCc2ccccc2)[nH]c(=O)[nH]c1=O | nt | 0.466 | nt | nt | nt
CCOc1ccc(C2C(C(=O)c3cccs3)=C(O)C(=O)N2Cc2cccnc2)cc1OC (centres undefined) | nt | -0.629 | i | nt | nt
O=C1/C(=C/c2cccc([N+](=O)[O-])c2)CSc2ccc(Cl)cc21 | nt | -0.693 | nt | nt | nt
O=C(Cc1cc(=O)[nH][nH]1)N/N=C/c1cccc(Cl)c1Cl | 0.95 | 1.03 | i | 94.6 | 92.9
Cc1occc1C(=O)N/N=C/C1=C(N2CCOCC2)C(=C\c2ccc(Cl)cc2Cl)/CC1 | 0.76 | 6.73 | + | 72.2 | 69.8
CC(=O)NC(=S)Nc1sc2c(c1C(N)=O)CCC(C)C2 (centres undefined) | nt | 0.305 | i | nt | nt
N/C(=N\OC(=O)C(c1ccccc1)c1ccccc1)c1ccccn1 | -1.85 | -0.0808 | i | 83.5 | 80.5
COc1ccc(-c2nnc(SCC(=O)Nc3sc4c(c3C#N)CCCC4)n2-c2ccccc2)cc1 | -1.23 | 0.0379 | + | 3.9* | 1.7*
COc1ccc(OC)c(NC(=O)COC(=O)CCCN2C(=O)c3ccccc3C2=O)c1 | -0.05 | 0.0781 | i | 93.3 | 102.9
COc1ccc(C[C@H]2CN3C(=NC[C@@H]3C(C)C)N2C[C@H](C)NC(=O)c2ccc(C)c(Br)c2)cc1 | nt | -1.36 | i | nt | nt
COc1ccc(Cl)cc1C(=O)NCC(c1ccco1)N1CCCC1 (centres undefined) | 0.07 | -0.219 | + | 73.8 | 78.7
Brc1ccc2c(c1)C(C1=NCCN1)c1ccccc1CS2 (centres undefined) | 0.5 | -0.256 | i | 18.4 | 21.2
CN1CCN(c2ccc(NC(=O)c3ccc(-c4ccc(Br)cc4)o3)cc2)CC1 | nt | 0.987 | + | nt | nt
Cn1cnnc1SCc1ccc(C(=O)N=Nc2c(O)n(Cc3ccc(Cl)cc3)c3ccccc23)cc1 | -0.86 | -0.913 | i | 3.8* | 4.4
O=C(Nc1ccccc1-c1ccccc1)C(=O)Nc1ccccc1-c1ccccc1 | nt | 0.442 | nt | nt | nt
SMILES | SDO1 yeast rescue | Dynein transport | Autophagy HCS | bCat KO growth | PTEN del growth
COc1ccc(CN(C)C(=S)Nc2ccc(Cl)cc2)cc1 | nt | 1.63 | i | nt | nt
CN(c1ccccc1)S(=O)(=O)c1cccc(NC(=O)C2CC(=O)N(Cc3ccccc3)C2)c1 (centres undefined) | nt | -0.482 | nt | nt | nt
CCOC(=O)N1CCN(C(=O)c2ccc(Oc3ccc([N+](=O)[O-])cc3)cc2)CC1 | nt | 0.207 | i | nt | nt
Clc1cccc(Cl)c1CSc1nnc(-c2sccc2-n2cccc2)o1 | -0.23 | -0.254 | i | 87.1 | 84.9
N#C/C(=C\Nc1ccc2cn[nH]c2c1)c1nc(-c2ccccc2)cs1 | nt | 1.26 | i | nt | nt
COCc1cc(Sc2ccc(Cl)cc2)nc(C)n1 | nt | -0.728 | i | nt | nt
Cc1ccccc1-n1c(C)cc(/C=N/Nc2ccc([N+](=O)[O-])cn2)c1C | 0.56 | 0.213 | + | 58.3 | 52.6
COC(=O)C1=C(C)NC2=C(C(=O)CC(c3cccs3)C2)C1c1ccsc1 (centres undefined) | -0.29 | 1.22 | i | 50.9 | 37.5
CCCSc1nc(NCc2ccco2)c2c3c(sc2n1)COC(C)(C)C3 | -0.5 | -0.794 | i | 62.5 | 56.9
Cc1c(C(=O)Nc2ccc(Cl)cc2)c2ccccn2c1C(=O)c1ccc([N+](=O)[O-])cc1 | -0.2 | 0.615 | + | 76.6 | 77.2
Cc1[nH][nH]c(=O)c1C(c1ccc(-c2ccc(Cl)c(C(=O)O)c2)o1)c1c(C)[nH][nH]c1=O | nt | 0.428 | + | nt | nt
COc1ccc(-c2ccc(CO)o2)cc1N | nt | -1.17 | + | nt | nt
COC(=O)COc1cccc(NC(=O)c2cccs2)c1 | 1.54 | -0.073 | i | 96.9 | 95.8
CCOc1ccc(C2C(C(=O)c3cccs3)=C(O)C(=O)N2Cc2cccnc2)cc1 (centres undefined) | nt | -0.791 | + | nt | nt
Oc1[nH]c2ccccc2c1N=Nc1nc2ccccc2s1 | -0.06 | -0.978 | i | 1.3* | 1.6*
CCn1c(-c2cccc(S(=O)(=O)N3CCCC3)c2)n[nH]c1=S | nt | -0.199 | nt | nt | nt
O=C(CSc1nc2cc(Cl)ccc2s1)NC1CCCc2ccccc21 (centres undefined) | -1.45 | 0.315 | i | 85.9 | 86.6
O=C(Nc1cccc(Cl)c1)Nc1cccc(Cl)c1 | -0.86 | 1.13 | i | 85.7 | 69.6
Cc1cc(Nc2cccc([N+](=O)[O-])c2)c2ccccc2n1 | nt | -1.18 | i | nt | nt
O=C(Cc1cccs1)Nc1cccc(-c2ccc3nncn3n2)c1 | nt | -0.196 | i | nt | nt
Nc1nnnn1/N=C/c1cc(Cl)cc(Cl)c1OCc1ccc(Cl)cc1Cl | -1.24 | -0.552 | + | 3.2* | 4.2
Nc1nc(SCc2ccc(Cl)cc2Cl)nc2nc3c(cc12)CCCC3 | -0.86 | 1.18 | + | 31.2 | 14.1
CC(C)OC(=O)c1nnc(Cc2ccc(F)cc2)o1 | 1.76 | -0.379 | i | 100.6 | 100.7
